Drawing on ChEMBL document CHEMBL4038266, “Griseofulvin Derivative and Indole Alkaloids from Penicillium griseofulvum CPCC 400528” (J Nat Prod, 2017), this text covers MIC and IC50 for nine compounds.

In assay [1] the test system is Escherichia coli. Briefly: Antibacterial activity against Escherichia coli after 18 hrs by broth microdilution method. In kind it is functional. In outline:
(§1)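 Broth microdilution per CLSI, using ATCC standard strains. Final compound concentrations ran from 0.125 to 256 μg/mL. Plates were incubated at 37 °C for 18 h. MIC was taken as the lowest concentration preventing visible bacterial growth. Levofloxacin served as the positive control.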

Assay [2] deals with Staphylococcus aureus. Nature of the assay: Antibacterial activity against Staphylococcus aureus after 18 hrs by broth microdilution method. Format: functional. In outline:
as §1

Assay [3] has as its system Human immunodeficiency virus 1. Nature of the assay: Antiviral activity against VSV pseudotyped HIV1 infected in SupT1 cells after 48 hrs by luciferase reporter gene assay. In kind it is functional, cell-based. The conditions noted are these: Human immunodeficiency virus 1, SUP-T1, 48 h. In outline: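 VSV-G pseudotyped HIV-1 produced by cotransfecting 293T cells (2 × 10^5/mL) with 0.6 μg pNL-Luc-E and 0.4 μg pHIT/G. Supernatant harvested after 48 h, 0.45 μm filtered, and capsid quantified by p24 antigen-capture ELISA. SupT1 cells infected at MOI 1 with or without compound, 37 °C, 48 h. Inhibition read by firefly luciferase. Efavirenz positive control.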

As for `COC1=CC(=O)C[C@@H](C)[C@]12Oc1cc(OC)cc(OC)c1C2=O`, the minimum inhibitory concentration (MIC) in assay [1] and in assay [2] was more than 64 µg/mL each time. The compound further displayed an IC50 in assay [3] of 89.7 µM.

For the compound `COc1cc(O)c2c(=O)c3c(C)cc(O)cc3oc2c1`, the minimum inhibitory concentration (MIC) in assay [1] and in assay [2] was more than 64 µg/mL throughout. For the same compound, in assay [3], the IC50 came out at 79.4 µM.

Take `CC(=O)[C@@]1(O)C(=O)N2C(C)(C)[C@@H]3Cc4cccc5c4[C@@]4(O[C@@]1(O)[C@@]2(O)[C@H]34)C(=O)N5`: the MIC in assay [1] and in assay [2] was more than 64 µg/mL throughout. In assay [3], this compound showed a concentration for half-maximal inhibition (IC50) of 70.1 µM.

Regarding `COc1ccc2c3c1C(=O)CC(C)(C)N3C(=O)[C@]21C[C@]2([N+](=O)[O-])CN3CCC[C@H]3C[C@@H]2C1(C)C`, the MIC in assay [1] and in assay [2] was more than 64 µg/mL throughout. 57.7 µM corresponded to half-maximal inhibition in assay [3] (IC50).

With `COc1cc(OC)c2c(c1Cl)O[C@@]1(C(=O)C=C(NCCC(C)C)C[C@H]1C)C2=O`, the MIC in assay [1] and in assay [2] was more than 64 µg/mL each time. Also, in assay [3], the 50% inhibitory concentration (IC50) came out at 33.2 µM.

As for `COC1=CC(=O)C[C@@H](C)[C@]12Oc1c(Cl)c(OC)cc(OC)c1C2=O` [GRISEOFULVIN], the MIC in assay [1] and in assay [2] was more than 64 µg/mL each time. The compound also had an IC50 in assay [3] of 87.1 µM.

On to `Cc1cc(=O)n2c(n1)-c1c(cc3cccc4c3c1C(=O)N4C)C2(C)C`, for which the MIC in assay [1] and in assay [2] was more than 64 µg/mL each time. This compound also displayed an IC50 in assay [3] of 77.9 µM.

As for `Cc1cc(=O)n2c(n1)-c1c(cc3cccc4c3c1C(=O)N4)C2(C)C`, the MIC in assay [1] and in assay [2] was more than 64 µg/mL in each case. Also, half-maximal inhibition in assay [3] (IC50) was put at 20.5 µM.

Turning to `CN1C(=O)c2c3c(cc4cccc1c24)C(C)(C)NC3=O`, the MIC in assay [1] and in assay [2] was more than 64 µg/mL each time. The compound further came in with an IC50 in assay [3] of 12.6 µM.
